Test results from publication PMC2195664 (The Journal of Experimental Medicine, 1999).
Where two headings read alike, the source gives them in different places. Ends that are not written are not given here. * marks the point of attachment. Biotin = O=C1N[C@H]2[C@H](CS[C@H]2CCCCC(=O)*)N1

Columns and labels:
[1] = tested on: 3C3 mouse NK T cell hybridoma; test: Competition for α-GalCer presentation by plate-bound mCD1 to 3C3 hybridoma; type: cell-based; conditions: 1 μg/well mCD1 preincubated with 25 ng/well α-GalCer
mCD1 [2] = biological target: T1, mCD1 (Mus musculus, UniProt P11609); test: SPR; type: binding
hCD1d [3] = biological target: T2, hCD1d (Homo sapiens, UniProt P15813); test: SPR; type: binding
[4] = tested on: 3C3 mouse NK T cell hybridoma; test: Antigen presentation by plate-bound mCD1 to 3C3 hybridoma, IL-2 release ELISA; type: cell-based; conditions: 1 μg/well plate-bound mCD1 preincubated with 100 ng lipid
In short: (§1)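 Soluble CD1d–β2m heterodimers came from stably cotransfected Drosophila SC2 cells induced 3 d with 0.7 mM CuSO₄, purified on Ni-NTA then Mono Q. Plates were coated 2 h at 37°C with 1 µg/well protein premixed with lipid in PBS. Controls were protein with DMSO (0.25–1% final) or lipid alone. After five PBS washes, 5 × 10⁴ 3C3 cells/well were added; IL-2 was measured by ELISA after 16 h.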

[5] = tested on: 3C3 mouse NK T cell hybridoma; test: Antigen presentation by plate-bound hCD1d to 3C3 hybridoma, IL-2 release ELISA; type: cell-based; conditions: 1 μg/well plate-bound hCD1d preincubated with 100 ng lipid
In short: as §1

[6] = tested on: 3C3 mouse NK T cell hybridoma; type: cell-based; conditions: mCD1+ A20 cells pulsed with 100 ng/ml lipid; 16 h
DN3A4-1.2 NK T hybridoma = test: Stimulation of 1.2 hybridoma by plates coated with soluble CD1d, IL-2 release; type: cell-based, mouse; conditions: 50 ng/well α-GalCer
In short: (§2)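 Plates were coated 2 h at 37°C with 1 µg/well soluble mCD1 or hCD1d (insect-cell-derived), either alone or premixed in PBS with 50 ng/well α-GalCer. After five PBS washes, 5 × 10⁴ hybridoma cells/well were added. IL-2 was quantified after 16 h by sandwich ELISA against a recombinant IL-2 standard (detection limit 0.1 U/ml). Representative of five experiments.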

N38-2C12 NK T hybridoma = test: Stimulation of 2C12 hybridoma by plates coated with soluble CD1d, IL-2 release; type: cell-based, mouse; conditions: 50 ng/well α-GalCer
In short: as §2

[7] = tested on: Vα14+ mouse NK T cell hybridomas N38-2H4 and DN3A4-1.4; test: Recognition of antigen on immobilized mCD1 by Vβ7; type: cell-based; conditions: data not shown
[8] = Solubility in aqueous solution; type: physicochemical; conditions: must be dissolved in DMSO-containing solutions
mCD1-restricted CTLs = conditions: cited from earlier work
mCD1 [9] = biological target: T1, mCD1; type: binding; conditions: competitor preincubated with protein in solution
hCD1d [10] = biological target: T2, hCD1d; type: binding; conditions: competitor preincubated with protein in solution
[11] = tested on: 3C3 mouse NK T cell hybridoma; test: Competition for α-GalCer presentation by plate-bound hCD1d; type: cell-based; conditions: data not shown
In short: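 Gangliosides dissolved in PBS were added to soluble insect-cell-derived hCD1d before α-GalCer. The mixture was coated onto plates 2 h at 37°C and washed five times in PBS. 3C3 hybridoma cells (5 × 10⁴/well) were cultured 16 h, and IL-2 was measured by ELISA.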

mCD1 [12] = biological target: T1, mCD1; test: SPR competition: mCD1 binding to biotin-P99 chip; conditions: mCD1 1.8–2 μM
NK T cells = conditions: cited from earlier work
[13] = biological target: T3, soluble mCD1–mβ2m heterodimer (mouse, UniProt P11609 22-305; P01887 21-119); test: SPR
T3 sequence (looked up) 1: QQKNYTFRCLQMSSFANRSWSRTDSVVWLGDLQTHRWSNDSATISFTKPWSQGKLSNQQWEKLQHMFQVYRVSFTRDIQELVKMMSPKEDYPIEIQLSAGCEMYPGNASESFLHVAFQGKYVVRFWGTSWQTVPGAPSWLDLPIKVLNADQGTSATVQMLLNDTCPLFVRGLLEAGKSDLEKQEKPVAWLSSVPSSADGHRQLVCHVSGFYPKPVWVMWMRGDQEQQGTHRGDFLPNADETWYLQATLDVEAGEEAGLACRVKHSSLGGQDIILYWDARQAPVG
T3 sequence (looked up) 2: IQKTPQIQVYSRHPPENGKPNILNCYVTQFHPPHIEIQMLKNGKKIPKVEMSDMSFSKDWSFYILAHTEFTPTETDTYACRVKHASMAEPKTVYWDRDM

Molecule: CC(=O)N[C@H]1[C@H](O[C@H]2[C@@H](O)[C@@H](CO)O[C@@H](O[C@@H]([C@H](O)[C@@H](O)C=O)[C@H](O)CO)[C@@H]2O)O[C@H](CO[C@]2(C(=O)O)C[C@H](O)[C@@H](NC(C)=O)[C@H]([C@H](O)[C@H](O)CO)O2)[C@@H](O)[C@@H]1O[C@@H]1O[C@H](CO)[C@H](O)[C@H](O[C@]2(C(=O)O)C[C@H](O)[C@@H](NC(C)=O)[C@H]([C@H](O)[C@H](O)CO)O2)[C@H]1O [disialyllacto-N-tetraose, α-Neu5Ac-[2→3]-β-Gal-[1→3]-(α-Neu5Ac-[2→6])-β-GlcNac-[1→3]-β-Gal-[1→4]-Glc]
- inhibition of α-GalCer presentation [1]: did not inhibit
- inhibition of α-GalCer presentation ([1]; listed as control hexasaccharide): has no effect

Molecule: CCCCCCCCCCCCCCCCCCCCCCCCCC(=O)N[C@@H](CO[C@H]1O[C@H](CO)[C@H](O)[C@H](O)[C@H]1O)[C@H](O)[C@H](O)CCCCCCCCCCCCCC [α-GalCer, α-galactosyl ceramide]
- koff (mCD1 [2]; read-out: k off (fast)): 0.1 s⁻¹
- koff (mCD1 [2]; read-out: k off (slow)): 0.004 s⁻¹
- koff (hCD1d [3]; read-out: k off (fast)): 0.08 s⁻¹
- koff (hCD1d [3]; read-out: k off (slow)): 0.004 s⁻¹
- presentation to 3C3 hybridoma (IL-2 release) [4]: could both present
- presentation to 3C3 hybridoma (IL-2 release) [5]: could both present
- presentation to 3C3 hybridoma (IL-2 release) [6]: can present
- effect on response to plate-bound CD1d (DN3A4-1.2 NK T hybridoma): can be enhanced
- effect on response to plate-bound CD1d (N38-2C12 NK T hybridoma): can be enhanced
- recognition when presented by immobilized mCD1 [7]: could recognize
- solubility [8]: much less soluble than the gangliosides
- effect on ovalbumin peptide recognition (mCD1-restricted CTLs): did not affect

Molecule: GD1a
- inhibition of mCD1 binding to biotin–α-GalCer or biotin–β-GalCer chip (mCD1 [9]): could inhibit
- inhibition of hCD1d binding to biotin–α-GalCer or biotin–β-GalCer chip (hCD1d [10]): could inhibit
- inhibition of α-GalCer presentation [1]: could inhibit
- inhibition of α-GalCer presentation [11]: could inhibit

Molecule: YEHDFHHIREWGNHWKNCLAVM [P99]
- inhibition of mCD1 binding to biotin–α-GalCer or biotin–β-GalCer chip (mCD1 [9]): does not affect
- inhibition of mCD1 binding to immobilized biotin-P99 (mCD1 [12]): inhibited by increasing concentrations
- prevention of α-GalCer recognition by NK T cells (NK T cells): neither P99 nor an ovalbumin peptide could prevent

Molecule: Biotin-YEHDFHHIREWGNHWKNCLAVM [NH2 terminus biotinylated P99 peptide]
- koff [13]: 0.005 to 0.008 s⁻¹
